Assay [1] addresses T1, 4,4'-diapophytoene desaturase (4,4'-diaponeurosporene-forming) (Staphylococcus aureus (strain MW2)) (UniProt Q8NUQ6).
T1 sequence (whole entry): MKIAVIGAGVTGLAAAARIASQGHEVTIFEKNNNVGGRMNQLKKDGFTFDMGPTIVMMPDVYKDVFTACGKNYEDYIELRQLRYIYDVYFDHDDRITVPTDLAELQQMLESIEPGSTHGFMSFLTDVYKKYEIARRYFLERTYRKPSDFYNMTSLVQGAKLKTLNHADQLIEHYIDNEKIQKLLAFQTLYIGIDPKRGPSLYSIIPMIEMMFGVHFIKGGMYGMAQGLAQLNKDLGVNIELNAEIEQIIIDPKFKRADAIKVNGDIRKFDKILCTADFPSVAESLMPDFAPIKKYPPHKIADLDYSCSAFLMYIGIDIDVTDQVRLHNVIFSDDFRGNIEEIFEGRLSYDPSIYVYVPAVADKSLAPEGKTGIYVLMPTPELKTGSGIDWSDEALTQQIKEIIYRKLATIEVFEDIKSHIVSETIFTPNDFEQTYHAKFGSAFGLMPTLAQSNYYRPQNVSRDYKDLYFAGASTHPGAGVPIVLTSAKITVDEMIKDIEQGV
Briefly: Inhibition of CrtN in methicillin-resistant Staphylococcus aureus USA400 MW2 assessed as increase in H2O2-induced bacterial death by measuring survival rate preincubated for 24 hrs followed by H2O2 addition measured after 30 mins by serial dilution method (reference value: 28.7%). The conditions noted are these: Staphylococcus aureus subsp. aureus MW2. An outline of the steps: (§1)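 Bacteria pretreated with 1 µM inhibitor or mock; N-acetylcysteine-treated cells served as control. Cells then exposed to 1.5% H2O2, and percent survival determined.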

Assay [2] has as its system Staphylococcus aureus. Briefly: Chemo-sensitization activity in non-pigmented Staphylococcus aureus Newman assessed as increase in H2O2-induced bacterial death by measuring survival rate pre-incubated for 24 hrs followed by H2O2 addition measured after 30 mins by serial dilution method (reference value: 33.3%). The class given is functional. An outline of the steps:
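S. aureus Newman was pre-incubated with 1 µM compound, with N-acetylcysteine as antioxidant control, or mock-treated. Cells were then exposed to 1.5% H2O2. Percent bacterial survival was compared with the mock-treated culture.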

For assay [3], the target named is T2, 4,4'-diapophytoene desaturase (4,4'-diaponeurosporene-forming) (Staphylococcus aureus (strain Mu50 / ATCC 700699)) (UniProt Q99R76).
T2 sequence (whole entry): T1 sequence (whole entry) with Q500R
Briefly: Inhibition of CrtN in methicillin-resistant Staphylococcus aureus Mu50 assessed as increase in H2O2-induced bacterial death by measuring survival rate at preincubated for 24 hrs followed by H2O2 addition measured after 30 mins by serial dilution method (reference value: 29.0%). As to conditions: Staphylococcus aureus subsp. aureus Mu50. An outline of the steps:
as §1

The target of assay [4] is T3, 4,4'-diapophytoene desaturase (4,4'-diaponeurosporene-forming) (Staphylococcus aureus (strain USA300)) (UniProt Q2FDU6).
T3 sequence (whole entry): T1 sequence (whole entry) with Q500R
The assay can be described thus: Inhibition of CrtN in methicillin-resistant Staphylococcus aureus LAC USA300 assessed as increase in H2O2-induced bacterial death by measuring survival rate preincubated for 24 hrs followed by H2O2 addition measured after 30 mins by serial dilution method (reference value: 29.0%). The method, boiled down: as §1

The test system of assay [5] is Staphylococcus aureus. Briefly: In vivo anti-virulence activity against methicillin-resistant Staphylococcus aureus LRSA202 infected in BALB/c mouse model assessed as reduction in bacterial load in heart at 0.4 mg bid for 3.5 days administered intraperitoneally 6 hrs post infection by serial dilution method relative to control. The class given is functional, organism-based. The method, boiled down: (§2)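 Mice were infected by retro-orbital injection with LRSA56 (5.0 × 10^7 CFU) or LRSA202 (7.0 × 10^7 CFU). Compound was given intraperitoneally 6 h after infection. […] Log10 CFU was counted in kidneys and hearts, with groups compared by two-tailed Mann-Whitney test.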

In assay [6] the test system is Staphylococcus aureus. The assay can be described thus: In vivo anti-virulence activity against methicillin-resistant Staphylococcus aureus LRSA202 infected in BALB/c mouse model assessed as reduction in bacterial load in kidney at 0.1 mg bid for 3.5 days administered intraperitoneally 6 hrs post infection by serial dilution method relative to control. In kind it is functional, organism-based. An outline of the steps: as §2

Assay [7] deals with Staphylococcus aureus. Briefly: In vivo anti-virulence activity against methicillin-resistant Staphylococcus aureus LRSA202 infected in BALB/c mouse model assessed as reduction in bacterial load in kidney at 0.4 mg bid for 3.5 days administered intraperitoneally 6 hrs post infection by serial dilution method relative to control. In kind it is functional, organism-based. An outline of the steps:
as §2

For assay [8], the system named is Staphylococcus aureus. Briefly: In vivo anti-virulence activity against methicillin-resistant Staphylococcus aureus Mu50 infected in BALB/c mouse model assessed as reduction in bacterial load in heart at 0.4 mg bid for 4.5 days administered intraperitoneally 6 hrs post infection by serial dilution method. The class given is functional, organism-based.
The test system of assay [9] is Staphylococcus aureus. Briefly: In vivo anti-virulence activity against Staphylococcus aureus Mu50 infected in BALB/c mouse model assessed as reduction in bacterial load in kidney at 0.4 mg bid for 4.5 days administered […] 6 hrs post infection by serial dilution method relative to control. In kind it is functional, organism-based.
Assay [10] deals with Staphylococcus aureus. The assay can be described thus: In vivo anti-virulence activity against methicillin-resistant Staphylococcus aureus LRSA202 infected in BALB/c mouse model assessed as reduction in bacterial load in heart at 0.1 mg bid for 3.5 days administered intraperitoneally 6 hrs post infection by serial dilution method relative to control. In kind it is functional, organism-based. The method, boiled down:
as §2

Assay [11] has as its system Staphylococcus aureus. Briefly: In vivo anti-virulence activity against methicillin-resistant Staphylococcus aureus NRS271 infected in BALB/c mouse model assessed as reduction in bacterial load in heart at 0.4 mg bid for 4.5 days administered intraperitoneally 6 hrs post infection by serial dilution method. In kind it is functional, organism-based.
Assay [12] concerns Staphylococcus aureus. Briefly: In vivo anti-virulence activity against Staphylococcus aureus NRS271 infected in BALB/c mouse model assessed as reduction in bacterial load in kidney at 0.4 mg bid for 4.5 days administered orally 6 hrs post infection by serial dilution method relative to control. The class given is functional, organism-based.
For assay [13], the target named is 4,4'-diapophytoene synthase (Staphylococcus aureus, UniProt A9JQL9). Briefly: Inhibition of CrtM in Staphylococcus aureus assessed as reduction in staphyloxanthin levels after 72 hrs by spectrophotometric method.
4,4'-diapophytoene synthase, sequence (A9JQL9 whole entry): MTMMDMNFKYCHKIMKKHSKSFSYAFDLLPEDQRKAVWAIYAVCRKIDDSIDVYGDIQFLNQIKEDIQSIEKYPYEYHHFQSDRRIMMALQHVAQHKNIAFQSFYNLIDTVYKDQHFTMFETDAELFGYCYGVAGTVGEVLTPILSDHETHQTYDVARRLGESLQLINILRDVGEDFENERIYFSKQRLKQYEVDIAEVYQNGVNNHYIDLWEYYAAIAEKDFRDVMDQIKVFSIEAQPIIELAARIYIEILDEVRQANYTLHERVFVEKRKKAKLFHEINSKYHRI

Where a chain is given by its changes, count along the chain named. Active and inactive are the calls of the source. The rule behind the calls is not given here.

The IC50 is the midpoint of a concentration-inhibition curve.

In the case of `CC(=O)N[C@@H](CS)C(=O)O` [ACETYLCYSTEINE], the Survival in [1] worked out at 54.3%; in assay [2], 51.3%; in assay [3], 53%; in assay [4], 52%.
Consider `CC(=O)NC[C@H]1CN(c2ccc(N3CCOCC3)c(F)c2)C(=O)O1`, for which the outcome in assay [5], in [6], in [7], in assay [8], in assay [9] and in assay [10] was Active. For the same molecule, the outcome in [11] and in [12] was Active.
In the case of `O=P(O)(O)C(CCCc1cccc(Oc2ccccc2)c1)S(=O)(=O)O` (stereo not drawn), the IC50 in assay [13] was 110 nM.

The values are drawn from ChEMBL document CHEMBL4024779, “Novel Terminal Bipheny-Based Diapophytoene Desaturases (CrtN) Inhibitors as Anti-MRSA/VISR/LRSA Agents with Reduced hERG Activity” (J Med Chem, 2018).
